From ChEMBL document CHEMBL2321765 (J Med Chem, 2013) come the findings set out here.

Common to all, as to type: ADME, Microsome
Data set [1] has as its target T1, CYP3A4 (Homo sapiens, UniProt P08684). Kind of data set: Inhibition of CYP3A4 in human liver microsomes using testosterone as substrate at 10 uM by LC-MS-MS analysis relative to control. To be noted: probe testosterone. On the technique in general: Liver microsomes are a subcellular fraction often used to study metabolism.
Data set [2] has as its target T1, CYP3A4. Kind of data set: Time dependent inhibition of CYP3A4 in human liver microsomes using testosterone as substrate at 10 uM preincubated for 30 mins by LC-MS-MS analysis relative to control. To be noted: probe testosterone, read-out: TDI. The procedure, abridged: (§1)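 CYP3A4 metabolism of testosterone was measured after 0 or 30 min preincubation of enzyme with test article at the indicated concentration. Activity lost via preincubation, relative to the zero-minute control with the same inhibitor, was the end point. 6β-OH testosterone was detected by LC-MS/MS with cortisone as internal standard.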

The next data set addresses Cytochrome P450 3A4 (Homo sapiens, UniProt P08684). Kind of data set: Time dependent inhibition of CYP3A4 in human liver microsomes using testosterone as substrate by LC-MS-MS analysis relative to control. The essentials: as §1

SMILES strings stand for the structures. A value given as a limit tells only on which side of the number the result lay.

T1 sequence (P08684 whole entry): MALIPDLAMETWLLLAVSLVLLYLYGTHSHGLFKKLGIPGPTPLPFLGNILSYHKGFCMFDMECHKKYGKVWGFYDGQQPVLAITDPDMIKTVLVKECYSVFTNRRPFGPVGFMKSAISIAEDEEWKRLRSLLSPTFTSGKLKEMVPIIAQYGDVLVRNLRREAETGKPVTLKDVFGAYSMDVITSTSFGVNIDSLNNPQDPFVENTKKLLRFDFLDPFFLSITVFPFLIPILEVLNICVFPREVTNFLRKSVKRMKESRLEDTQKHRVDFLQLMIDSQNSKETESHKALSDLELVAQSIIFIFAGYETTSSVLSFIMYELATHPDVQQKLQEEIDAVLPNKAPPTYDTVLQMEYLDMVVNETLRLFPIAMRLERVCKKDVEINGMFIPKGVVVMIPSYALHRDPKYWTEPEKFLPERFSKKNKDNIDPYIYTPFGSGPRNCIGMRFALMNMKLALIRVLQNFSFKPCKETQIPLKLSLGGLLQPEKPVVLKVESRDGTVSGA
Cytochrome P450 3A4, sequence (P08684 whole entry): as above

In turn, `Cn1cc(-c2cnc3ccc4ccc(CS(=O)(=O)NCc5cccnn5)cc4c(=O)c3c2)cn1` showed an inhibition at 10 µM against CYP3A4 [1] of 23%. For the same compound, at CYP3A4 [2], the inhibition at 30 min, 10 µM amounted to 14%. As to `Cn1cc(-c2cnc3ccc4ccc(CS(=O)(=O)Nc5ccccc5)cc4c(=O)c3c2)cn1`, the inhibition at 10 µM at CYP3A4 [1] stood at 28%. The inhibition at 30 min, 10 µM at CYP3A4 [2] came out at 50%. In turn, `Cn1cc(-c2cnc3ccc4ccc(CC(=O)NCc5ccccn5)cc4c(=O)c3c2)cn1` yielded a TDI on Cytochrome P450 3A4 below 10%.

Regarding `Cn1cc(-c2cnc3ccc4ccc(CS(=O)(=O)NCC5CCCCN5)cc4c(=O)c3c2)cn1` (stereo unspecified), the inhibition at 10 µM at CYP3A4 [1] turned out to be 29%. Moreover, the inhibition at 30 min, 10 µM at CYP3A4 [2] is 1%. As to `Cn1cc(-c2cnc3ccc4ccc(CS(=O)(=O)NCc5cccc[n+]5[O-])cc4c(=O)c3c2)cn1`, at CYP3A4 [1], the inhibition at 10 µM was found to be 24%. The inhibition at 30 min, 10 µM at CYP3A4 [2] came out at 0%.

At CYP3A4 [1], `CCCNS(=O)(=O)Cc1ccc2ccc3ncc(-c4cnn(C)c4)cc3c(=O)c2c1` registered an inhibition at 10 µM of 21%. Further, the inhibition at 30 min, 10 µM on CYP3A4 [2] is 15%.

The compound `Cn1cc(-c2cnc3ccc4ccc(CS(=O)(=O)N[C@@H]5CCCC[C@@H]5N)cc4c(=O)c3c2)cn1` came in with an inhibition at 10 µM against CYP3A4 [1] of 27%. Besides, the inhibition at 30 min, 10 µM at CYP3A4 [2] amounted to 20%. The corresponding values for `Cn1cc(-c2cnc3ccc4ccc(CS(=O)(=O)NCc5cnsc5)cc4c(=O)c3c2)cn1` are 67% and 13%. The like results for `Cc1nccc(CNS(=O)(=O)Cc2ccc3ccc4ncc(-c5cnn(C)c5)cc4c(=O)c3c2)n1` were, in that order, 22% and 5%.

In the case of `Cn1cc(-c2cnc3ccc4ccc(CS(=O)(=O)NCC5COCCO5)cc4c(=O)c3c2)cn1` (stereo unspecified), the inhibition at 10 µM at CYP3A4 [1] worked out at 0%. Besides, the inhibition at 30 min, 10 µM on CYP3A4 [2] is 35%. The like results for `Cn1cc(-c2cnc3ccc4ccc(CS(=O)(=O)NCc5ccccc5Cl)cc4c(=O)c3c2)cn1` were, in that order, 17% and 0%.
